Test results from article PMC3569009 (Journal of neurochemistry, 2012).

What was measured:
[1] = target: α2β4β3-nAChR (Homo sapiens, UniProt P30926+Q15822); assay: two-electrode voltage clamp, Xenopus oocytes, peak inward current; assay type: cell-based
Procedure, shortened: (§1)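 Human α2 and β4 (plus β3 for trinary) subunit cRNAs, ~4 ng each at 1:1 or 1:1:1, are injected into stage VI oocytes. Two to 7 days later, oocytes are clamped at –70 mV in Ringer, pH 7.5.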

[2] = target: α2β4-nAChR (Homo sapiens, UniProt P30926+Q15822); assay: as above; assay type: cell-based
Procedure, shortened: as §1

Chain of α2β4-nAChR (Q15822 27-529): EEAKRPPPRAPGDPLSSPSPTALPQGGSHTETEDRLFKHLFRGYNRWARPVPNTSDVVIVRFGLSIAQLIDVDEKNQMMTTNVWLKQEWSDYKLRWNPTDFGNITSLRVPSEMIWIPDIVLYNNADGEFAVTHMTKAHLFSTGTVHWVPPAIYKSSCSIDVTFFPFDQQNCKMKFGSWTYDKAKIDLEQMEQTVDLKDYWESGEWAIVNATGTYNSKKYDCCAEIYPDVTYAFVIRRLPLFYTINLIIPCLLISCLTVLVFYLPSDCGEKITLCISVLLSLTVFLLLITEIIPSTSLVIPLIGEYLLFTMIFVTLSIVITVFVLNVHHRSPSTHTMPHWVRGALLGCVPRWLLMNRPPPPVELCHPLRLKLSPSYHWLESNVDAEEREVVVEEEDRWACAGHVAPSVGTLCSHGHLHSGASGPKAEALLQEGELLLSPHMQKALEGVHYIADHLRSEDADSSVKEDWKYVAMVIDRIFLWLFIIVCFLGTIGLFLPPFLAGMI
Chain of α2β4-nAChR (P30926 22-498): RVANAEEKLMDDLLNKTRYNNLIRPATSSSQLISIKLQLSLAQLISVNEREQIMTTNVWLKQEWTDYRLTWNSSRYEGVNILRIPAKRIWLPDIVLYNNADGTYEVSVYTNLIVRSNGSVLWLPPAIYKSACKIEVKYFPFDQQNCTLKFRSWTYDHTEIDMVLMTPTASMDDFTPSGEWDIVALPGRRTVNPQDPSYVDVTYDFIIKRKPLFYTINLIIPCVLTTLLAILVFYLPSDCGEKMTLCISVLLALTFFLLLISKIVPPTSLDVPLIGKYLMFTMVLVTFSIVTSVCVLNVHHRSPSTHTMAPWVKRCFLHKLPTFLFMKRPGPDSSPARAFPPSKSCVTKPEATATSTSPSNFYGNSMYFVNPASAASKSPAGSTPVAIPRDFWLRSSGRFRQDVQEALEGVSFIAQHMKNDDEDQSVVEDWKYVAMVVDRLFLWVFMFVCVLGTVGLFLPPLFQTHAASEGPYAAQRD
Chain of α2β4β3-nAChR (Q15822 27-529): as the sequence (Q15822 27-529) above
Chain of α2β4β3-nAChR (P30926 22-498): as the sequence (P30926 22-498) above
Chain of α2β4β3-nAChR (Q05901 22-458 partner): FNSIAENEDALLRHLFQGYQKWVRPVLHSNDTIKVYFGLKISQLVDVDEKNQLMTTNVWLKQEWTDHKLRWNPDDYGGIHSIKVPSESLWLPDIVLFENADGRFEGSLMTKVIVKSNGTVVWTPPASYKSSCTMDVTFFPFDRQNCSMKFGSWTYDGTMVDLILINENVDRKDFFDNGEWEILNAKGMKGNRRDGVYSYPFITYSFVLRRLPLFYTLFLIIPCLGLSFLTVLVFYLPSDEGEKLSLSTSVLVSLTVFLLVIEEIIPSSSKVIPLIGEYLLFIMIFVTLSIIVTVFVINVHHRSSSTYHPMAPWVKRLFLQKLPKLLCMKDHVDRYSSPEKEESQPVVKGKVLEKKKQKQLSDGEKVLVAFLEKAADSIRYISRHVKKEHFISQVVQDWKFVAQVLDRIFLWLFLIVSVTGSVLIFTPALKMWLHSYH

CN1CCC[C@H]1c1cccnc1 [nicotine]
EC50 [1]: 7.3 µM
EC50 [2]: 8.6 µM
